High-throughput results as filed in PubChem.
ARFGAP1 inh: inhibits rat ARF GTPase activating protein 1. Arfgap1-stimulated ARF1 GTP hydrolysis, GDP FP detection. inhibition, % at 16.5 µM. AID 651572. hit rate 0.26% among 360,000. Q62848;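 active = inhibition above a per-plate limit, mean inhibition of low control wells plus 3 SD, cut at about 25% in these data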
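Material: rat Arfgap1 catalytic domain, aa 1-136; also added: human ARF1(Δ1-17)-GTP substrate; compound dosing: one concentration, 16.5 µM, DMSO 1.26%; incubation: GTP hydrolysis reaction 2 h at 25 °C; measured by: Tracer-displacement fluorescence polarization with EDTA stop, 620/688 nm; evaluation: % inhibition from polarization; repeats: one replicate per compound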
VIM-2 inhibitor: blocks Pseudomonas aeruginosa VIM-2 metallo-beta-lactamase; purified VIM-2, nitrocefin hydrolysis, epi-absorbance fluorescence; inhibition, % at 5.6 µM; hit rate 0.89% among 290,000;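 active = inhibition above the mean of all tested compounds plus 3 SD, cutoff set per screening run, cut at about 7.5% in these data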;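 note: red hydrolysis product quenches plate fluorescence so inhibitors raise well fluorescence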
PHOSPHO1 block: inhibitors of human PHOSPHO1 phosphatase | Q8TCT1 | recombinant PHOSPHO1, absorbance phosphatase assay | inhibition, % at 13.3 µM | hit rate 1.1% among 290,000 | AID 1565; in the data active = inhibition above about 60%
Calb FLC: C. albicans growth modulation with fluconazole; C. albicans CaCi-2 + fluconazole, Alamar Blue growth, 48 h; AID 1979; growth inhibition, % (concentration not given with the values); hit rate 0.57% among 300,000;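 active = growth inhibition above about 58% in most replicates, limit read from the data, passing the limit was not always enough; inconclusive = exactly half the replicates above a set limit; inactive = most replicates below a set limit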;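 note: all wells also contain fluconazole at 8 µg/ml as a sub-toxic cotreatment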
ASAP1 inh: inhibitors of human ASAP1 ArfGAP activity. ASAP1-stimulated ARF1 GTP hydrolysis, GDP FP detection. inhibition, % at 16.5 µM. hit rate 0.19% among 360,000; in the data active = inhibition above about 25%
Target sequence (Q9ULH1 325-724 limits assumed): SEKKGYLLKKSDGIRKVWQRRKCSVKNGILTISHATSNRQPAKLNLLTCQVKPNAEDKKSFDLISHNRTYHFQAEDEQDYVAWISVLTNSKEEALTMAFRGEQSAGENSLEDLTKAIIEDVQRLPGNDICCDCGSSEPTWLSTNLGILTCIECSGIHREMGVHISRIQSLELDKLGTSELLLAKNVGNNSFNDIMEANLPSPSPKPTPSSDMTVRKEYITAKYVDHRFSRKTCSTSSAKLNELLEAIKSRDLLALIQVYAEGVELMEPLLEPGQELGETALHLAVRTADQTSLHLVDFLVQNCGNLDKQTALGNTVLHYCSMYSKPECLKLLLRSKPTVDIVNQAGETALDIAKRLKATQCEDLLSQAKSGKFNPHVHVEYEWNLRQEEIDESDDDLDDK
IMP-1 inh: inhibitors of Pseudomonas aeruginosa IMP-1 metallo-beta-lactamase; inhibition, % at 5.6 µM; purified IMP-1, nitrocefin hydrolysis, epi-absorbance fluorescence; hit rate 0.45% among 290,000;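 active = inhibition above the mean plus 3 SD of all compounds in the same screening run, cut at about 4.5% in these data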
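System: Purified recombinant IMP-1 metallo-beta-lactamase enzyme | Measured by: Fluorescence quenching readout, ex 480/em 530 nm | Replication: Singlicate | Incubation: 15 min preincubation plus 25 min reaction at 25 °C | Evaluation: Percent inhibition from optical density relative to buffer-blank wells | Benchmarks: DMSO with and without IMP-1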
Hits are given with their value; – = inactive; ? = inconclusive; · = no result shown. A selection: hits, their analogues and other compounds. The true share with any hit is near 2.6%.

SMILES	ARFGAP1 inh	VIM-2 inhibitor	PHOSPHO1 block	Calb FLC	ASAP1 inh	IMP-1 inh
COc1nc(NC(C)C)nc(N(C#N)CN2C(=O)c3ccccc3S2(=O)=O)n1	–	–	–	–	–	12
Cc1cc(Cl)ccc1N=c1ssnc1Cl	–	–	96	?	–	–
Cc1ccc(-c2c[nH]c(=S)n2-c2ccccc2)cc1	–	–	–	–	–	–
COC(=O)C1=C(Nc2ccccc2NC(=O)CCCC(=O)O)CSC1	–	–	–	–	–	4.5
CCOC(=O)c1cc2c(=O)n3cccc(C)c3nc2n(CCCOC)c1=NC(=O)c1cccnc1	–	10	–	–	–	–
COc1ccc(Cc2c(C3CCCCC3)nc3ccc(C)cn23)c(C)c1	–	·	·	·	–	·
CCc1cc[n+](/C(C(=S)Nc2cccc(C)c2)=C(/[O-])c2ccc(C)c([N+](=O)[O-])c2)cc1	–	–	–	–	–	–
CNC(=O)/C(C#N)=C/c1c(N2CCCCCC2)nc2ccccn2c1=O	–	8.1	–	–	–	–
C[C@@H](C(=O)Nc1nc(-c2ccccn2)cs1)N1C(=O)C2CCCCC2C1=O (stereo partly specified)	–	–	70	–	–	11
CCOC(=O)c1c(CN2CCN(CCO)CC2)n(C)c2cc(Br)c(OC)cc12	–	–	–	–	–	–
Cc1ccc2nc(C3CCCCC3)c(CC(C)(C)C)n2c1	–	·	·	·	–	·
Cc1ccc(S(=O)(=O)/N=C(/NC(=S)Nc2ccccc2)c2ccccc2)cc1	–	–	–	–	–	–
CC(C)c1ccc(C2CC(=O)N3CN(C)CSC3=C2C#N)cc1 (stereo unspecified)	·	–	–	–	·	–
COc1ccccc1Nc1nnc(SCC(=O)N2CCCC2=O)s1	–	–	61	–	–	–
CC1(C(=O)Nc2cnc3ccccc3c2)CCN1Cc1ccc(-c2ccccc2)o1 (stereo unspecified)	–	·	·	·	–	·
CC(=O)Nc1cccc(-c2ccnc3c2CC(C(=O)NCCC(F)(F)F)O3)c1 (stereo unspecified)	–	·	·	·	–	·
O=C1NC(=S)S/C1=C\c1ccc(SCc2ccco2)o1	·	–	80	·	·	9.7
CCN(C(=O)COC(=O)c1cc(-c2cccs2)nc2ccccc12)C1CCS(=O)(=O)C1 (stereo unspecified)	–	–	63	–	–	–
O=C(NCc1ccc(C(F)(F)F)cc1)C1CC(c2ccc(C(F)(F)F)cc2)=NO1 (stereo unspecified)	–	·	·	–	–	·
Cc1ccc(-n2nc(C(=O)NN)c(C)c(C#N)c2=O)cc1Cl	–	–	–	–	–	–
NC(=O)c1c(NC(=O)C2CC=CCC2C(=O)O)sc2c1CCCCC2 (stereo unspecified)	–	–	·	·	–	5.7
C#CCN(Cc1ccco1)C(=O)c1nnc2c3ccccc3n(S(=O)(=O)c3ccccc3)c2n1	–	·	·	·	–	·
CCOC(=O)C(C)(C)CC#CCN(CC#Cc1ccccc1)S(=O)(=O)c1ccc(C)cc1	–	·	·	·	–	·
Cc1[nH]c2ccc(F)cc2c(=O)c1SC(F)(F)C(F)C(F)(F)F (stereo unspecified)	–	–	88	–	–	–
Nc1ncnc(N)c1NC(=O)c1ccc(OCc2ccccc2)cc1	–	·	·	·	–	·
SMILES	ARFGAP1 inh	VIM-2 inhibitor	PHOSPHO1 block	Calb FLC	ASAP1 inh	IMP-1 inh
CSc1nc2sc3c(c2c2nncn12)CCC3	–	10.7	–	–	–	–
C=CCn1c(SCC(C)=O)nc2scc(-c3ccco3)c2c1=O	–	–	–	–	–	16
CCOC(=O)N1C(=O)C2(CCCCC2)N(c2ccccc2Cl)C1=S	–	–	–	100	–	–
O=C(CSc1cccc2cccnc12)OCC(=O)c1ccc(Br)cc1	–	–	–	–	–	5.3
CC(C)(C)c1ccc(C#C[C@@H]2C=C[C@@H](O)[C@@H](COC(=O)Nc3ccccc3)O2)cc1	–	·	·	·	–	·
Cc1cnnc2c1-c1nonc1CC2	–	–	–	–	–	4.5
O=C1NC[C@H](CCCCN2CCN(CCc3ccc(O)cc3)C(=O)C2=O)N(CCc2ccc(O)cc2)C1=O	–	·	·	·	–	·
CCCCn1c(=NC(=O)c2cccnc2)c(C#N)cc2c(=O)n3cccc(C)c3nc21	–	–	78	–	–	–
CCOc1ccc(N2CSC3=C(C#N)C(c4ccco4)CC(=O)N3C2)cc1 (stereo unspecified)	–	–	94	–	–	–
COc1ccc(C)cc1N=Nc1ccc(O)c2ncccc12	–	–	–	109	–	–
C[C@H](O)[C@@H]1C(=O)N2CCc3c([nH]c4c(-c5ccccc5)cccc34)[C@@H]2C[C@@H]1N(C)C(=S)NCCc1ccccc1	–	·	·	·	–	·
Nc1[nH]c(C(=O)c2ccc(Br)cc2)c(-c2ccc3ccccc3c2)c1C(=O)NCCc1c[nH]c2ccccc12	–	·	·	·	–	·
